PubChem BioAssay
Calls of active or inactive are those of the source.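 The calls were made as follows: active = active in primary screen and both duplicates, each dropping signal beyond three positive-control SD with fluorescence still positive; inactive = the rest.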

molecular target: Short transient receptor potential channel 6 (Mus musculus) (UniProt Q61143); experiment: inhibition of mouse TRPC6 channel, confirmation, selectivity assay for TRPC4 inhibitor project, cell-based, HEK293, membrane potential dye, duplicate (AID 434948); settings: HEK293 TRPC6, membrane potential dye fluorescence, at 10 µM, stimulated with maximal-effect acetylcholine
In short: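 Reagent: acetylcholine at maximal (ECmax) concentration, added after compound; system: HEK293 cells expressing mouse TRPC6 channel; read-out basis: control-normalized integrated fluorescence ratio; replicates: duplicate testing; times: 45 min RT dye load, 110 s compound, 110 s agonist read; signal: membrane potential dye fluorescence, kinetic read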

Short transient receptor potential channel 6 (Mus musculus), sequence (Q61143 whole entry, looked up): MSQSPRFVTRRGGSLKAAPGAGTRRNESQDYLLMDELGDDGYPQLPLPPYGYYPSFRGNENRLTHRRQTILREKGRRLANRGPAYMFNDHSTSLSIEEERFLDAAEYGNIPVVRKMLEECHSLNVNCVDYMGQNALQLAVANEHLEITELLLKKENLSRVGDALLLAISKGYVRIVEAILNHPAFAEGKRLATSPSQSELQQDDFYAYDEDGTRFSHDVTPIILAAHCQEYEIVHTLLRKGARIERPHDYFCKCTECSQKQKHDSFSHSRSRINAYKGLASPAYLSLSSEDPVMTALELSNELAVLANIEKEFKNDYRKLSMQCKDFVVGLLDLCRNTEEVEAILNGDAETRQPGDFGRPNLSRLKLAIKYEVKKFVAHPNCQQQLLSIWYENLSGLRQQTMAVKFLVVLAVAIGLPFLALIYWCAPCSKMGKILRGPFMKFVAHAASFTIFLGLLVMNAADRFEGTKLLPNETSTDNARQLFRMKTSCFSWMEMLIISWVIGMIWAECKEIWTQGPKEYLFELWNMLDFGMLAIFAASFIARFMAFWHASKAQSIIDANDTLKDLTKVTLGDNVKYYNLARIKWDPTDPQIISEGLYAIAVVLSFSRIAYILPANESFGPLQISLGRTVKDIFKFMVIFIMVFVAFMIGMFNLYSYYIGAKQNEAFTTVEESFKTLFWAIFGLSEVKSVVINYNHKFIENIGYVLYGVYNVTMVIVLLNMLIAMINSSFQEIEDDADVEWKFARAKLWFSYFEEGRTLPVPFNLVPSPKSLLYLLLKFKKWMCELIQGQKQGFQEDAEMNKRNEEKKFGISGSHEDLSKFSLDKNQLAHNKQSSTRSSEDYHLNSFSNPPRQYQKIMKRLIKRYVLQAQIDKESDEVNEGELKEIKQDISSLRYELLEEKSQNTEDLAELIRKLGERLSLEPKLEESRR

outcome, inactive:
O=C(NC(=S)NNC(=O)[C@H]1C[C@@H]1c1ccccc1)c1cccc(F)c1, NCCCn1c(C(=O)c2cc(Cl)c(N)c(Cl)c2)c2ccccc2[n+]1[O-], COC(=O)c1ccccc1N=Nc1c(N)[nH][nH]c1=O, O=C(CNS(=O)(=O)c1ccc2ccccc2c1)NCCc1ccccn1, CC(c1cccnc1)N(CCN(C)C)C(=O)Nc1ccc(Cl)c(Cl)c1 (stereo not drawn), Cc1ccc(C(=O)NC(=S)NNC(=O)c2ccccc2)cc1, C=CCn1c(CCNC(=O)c2ccco2)nc2ccccc21, CCOC(=O)[C@@H]1CCNC[C@@H]1c1ccccc1, Cc1sc2nc(CSc3ccccc3)nc(NCCN(C)C)c2c1C, O=C(NCCc1cccc(Cl)c1)c1ccc(OC2CCN(Cc3ccccn3)CC2)cc1, CCOC(=O)C1(CCCc2ccccc2)CCN(Cc2cn(CC)nc2C)CC1, CCCN(CCC)CCCNC(=O)C1CCN(S(=O)(=O)c2cccc3nsnc23)CC1, CCN1C(=O)c2cccc3c(S(=O)(=O)Nc4ccccc4OC)ccc1c23, CCCN(CCC)CCCNC(=O)C1CCC(CNS(=O)(=O)c2cccc3nsnc23)CC1 (stereo not drawn), CCN1CCN(c2ccc(S(=O)(=O)N3CCCCC3)cc2NC(=O)C(C)Oc2ccc(F)cc2)CC1 (stereo not drawn), O=C(Nc1nnc(-c2ccccc2Cl)o1)c1nc2ccccc2s1, COc1ccc(-c2nn(-c3ccccc3)cc2CNCc2cccnc2)c(F)c1, Cc1ccc2oc(=O)c3cnn(CC(=O)NC4CCN(Cc5ccccc5)CC4)c3c2c1
